Drawing on ChEMBL document CHEMBL1817615, “Dimerization of piceatannol by Momordica charantia peroxidase and α-glucosidase inhibitory activity of the biotransformation products” (Bioorg Med Chem, 2011), this text covers IC50 for ten molecules.

The nature of this experiment: Inhibition of yeast alpha-glucosidase using p-nitrophenyl a-D-glucopyranoside as substrate by spectrophotometry. Further details: species or system Saccharomyces cerevisiae. The gist of the method: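 Yeast enzyme at 1 U/mL with 0.01 M p-nitrophenyl α-D-glucopyranoside substrate, in 0.067 M KH₂PO₄–Na₂HPO₄ buffer, pH 6.8. Reaction run at 37 °C for 10 min and inhibition read spectrophotometrically. Method adapted with slight modification from a published procedure.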

Molecules are shown by their SMILES.

In general, IC50 refers to the point on the concentration scale where inhibition reaches its midpoint. On to `COc1cc([C@H]2Oc3c(O)cc(/C=C/c4cc(O)cc(O)c4)cc3[C@@H]2c2cc(O)cc(O)c2)ccc1O` (relative stereo), for which it took 3.04 µM to reach half-maximal inhibition (IC50).

The molecule `COc1cc(/C=C2/c3cc(O)cc(O)c3[C@H](c3ccc(O)c(OC)c3)[C@H]2c2cc(O)cc(O)c2)ccc1O` [GNETULIN] displayed an IC50 of 70.2 µM.

Molecule `Oc1cc(O)cc(/C=C/c2ccc(O)c(O)c2)c1` [PICEATANNOL] gave an IC50 of 34.3 µM.

Consider `Oc1cc(O)cc(/C=C/c2ccc3c(c2)O[C@H](c2cc(O)cc(O)c2)[C@@H](c2ccc(O)c(O)c2)O3)c1` [MAACKIN], for which the IC50 amounted to 23.2 µM. The IC50 values of the last two molecules are within 1.5-fold of each other.

`OC[C@H]1NC[C@H](O)[C@@H](O)[C@@H]1O` [DUVOGLUSTAT] returned an IC50 of 20.6 µM.

For the molecule `CC(=O)Oc1cc([C@@H]2c3c(O)cc(O)cc3[C@H]3[C@H](c4ccc(O)c(OC(C)=O)c4)c4c(O)cc(O)cc4[C@@H]23)ccc1O`, the IC50 was 131 µM.

The molecule `Oc1cc(O)cc(/C=C/c2cc(O)c3c(c2)[C@H](c2cc(O)cc(O)c2)[C@@H](c2ccc(O)c(O)c2)O3)c1` (racemic) had an IC50 of 1.13 µM.

On to `Oc1cc(O)c2c(c1)[C@H]1[C@H](c3ccc(O)c(O)c3)c3c(O)cc(O)cc3[C@H]1[C@@H]2c1ccc(O)c(O)c1` [CARAROSINOL D], for which the IC50 stood at 79.1 µM.

As to `COc1cc([C@@H]2c3c(O)cc(O)cc3[C@H]3[C@H](c4ccc(O)c(O)c4)c4c(O)cc(O)cc4[C@@H]23)ccc1O` (racemic), it took 109 µM to reach half-maximal inhibition (IC50).

On to `CC(=O)Oc1cc([C@H]2Oc3ccc(/C=C/c4cc(O)cc(O)c4)cc3O[C@@H]2c2cc(O)cc(O)c2)ccc1O` (racemic), for which inhibition was half-maximal at 69.3 µM (IC50).
